According to ChEMBL document CHEMBL4257497, “Design, synthesis and biological evaluation of novel 1,3-diarylpyrazoles as cyclooxygenase inhibitors, antiplatelet and anticancer agents” (Medchemcomm, 2018):

What was measured:
[1] = biological target: T1, COX1 (Prostaglandin G/H synthase 1) (Ovis aries, UniProt P05979); test: Inhibition of sheep COX1 at 10 uM assessed as reduction in PGE2 formation using arachidonic acid as substrate by enzyme immunoassay relative to control; conditions: probe arachidonic acid
T1 sequence (P05979 whole entry): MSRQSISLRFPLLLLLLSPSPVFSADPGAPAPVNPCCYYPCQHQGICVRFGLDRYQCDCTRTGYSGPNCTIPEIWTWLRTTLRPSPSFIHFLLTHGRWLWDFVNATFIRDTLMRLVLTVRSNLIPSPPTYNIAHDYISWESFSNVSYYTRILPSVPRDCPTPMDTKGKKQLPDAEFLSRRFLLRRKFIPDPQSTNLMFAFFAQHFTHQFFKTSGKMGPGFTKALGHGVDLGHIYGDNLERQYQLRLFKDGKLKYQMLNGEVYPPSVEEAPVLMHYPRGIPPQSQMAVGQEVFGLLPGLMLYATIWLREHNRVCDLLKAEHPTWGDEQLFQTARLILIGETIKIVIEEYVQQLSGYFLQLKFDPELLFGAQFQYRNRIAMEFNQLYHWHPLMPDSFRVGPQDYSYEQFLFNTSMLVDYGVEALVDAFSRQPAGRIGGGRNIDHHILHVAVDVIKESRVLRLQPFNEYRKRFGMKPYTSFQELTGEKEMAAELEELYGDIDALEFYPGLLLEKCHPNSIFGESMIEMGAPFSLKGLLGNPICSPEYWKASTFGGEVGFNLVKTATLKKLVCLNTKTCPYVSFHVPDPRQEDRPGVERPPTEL
How it was run: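 Recombinant ovine COX-1, test agent at 10 μM, arachidonic acid as substrate. PGE2 formed is measured by competitive EIA (PGE2–acetylcholinesterase tracer, monoclonal anti-PGE2, Ellman's reagent, absorbance 412 nm) and quantified from an 8-point PGE2 standard curve. Result given as % inhibition of enzyme activity.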

Platelet [2] = test: Antiplatelet activity in human platelet rich plasma assessed as inhibition of arachidonic acid-induced platelet aggregation at 100 uM preincubated for 5 mins followed by arachidonic acid addition measured for 3 mins by aggregometric analysis relative to control; assay type: functional
How it was run: (§1)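 Citrated venous blood (3.2% citrate, 1:9) from healthy donors free of antiplatelet drugs for 10 days; PRP from 800 rpm 10 min spin, PPP from 1500 rpm 10 min; count set to 3.8 × 10^5 platelets […]. PRP stirred at 1100 rpm, 37 °C; compound in DMSO (1% carrier) 5 min before agonist (AA final 700 μM; collagen 5 μg ml−1). Turbidimetric read, triplicate; % inhibition versus DMSO-treated maximum aggregation.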

Platelet [3] = test: Antiplatelet activity in human platelet rich plasma assessed as inhibition of collagen-induced platelet aggregation at 100 uM preincubated for 5 mins followed by arachidonic acid addition measured for 3 mins by aggregometric analysis relative to control; assay type: functional; how it was run: as §1
Huh-7 = test: Cytotoxicity against human HuH7 cells after 72 hrs by SRB assay; assay type: functional, cell-based
How it was run: (§2)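 Cells cultured in DMEM with 10% FBS, 1% non-essential amino acids, penicillin/streptomycin, 37 °C, 5% CO2. 2000–3000 cells per well seeded, grown 24 h, then exposed 72 h to compound (DMSO) at 40, 20, 10, 5, 2.5 μM. TCA fixation, 0.4% SRB stain, unbound dye washed off with 1% acetic acid, bound dye dissolved in 10 mM Tris base, absorbance 515 nm. IC50 against DMSO controls, triplicate.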

MCF7 = test: Cytotoxicity against human MCF7 cells after 72 hrs by SRB assay; assay type: functional, cell-based; how it was run: as §2
HCT-116 = test: Cytotoxicity against human HCT116 cells after 72 hrs by SRB assay; assay type: functional, cell-based; how it was run: as §2
Platelet [4] = test: Antiplatelet activity in human platelet rich plasma assessed as inhibition of arachidonic acid-induced platelet aggregation preincubated for 5 mins followed by arachidonic acid addition measured for 3 mins by aggregometric analysis; assay type: functional, cell-based
[5] = Homo sapiens, HCT-116, 72 h, read-out: IC50
[6] = Homo sapiens, Huh-7, 72 h, read-out: IC50
[7] = Homo sapiens, MCF7, 72 h, read-out: IC50

Row | SMILES | inhibition at 10 µM [1] [%] | inhibition at 100 µM (Platelet [2]) [%] | inhibition at 100 µM (Platelet [3]) [%] | IC50 (Huh-7; huh-7) | IC50 (MCF7; mcf7) | IC50 (HCT-116; [5]) [µM] | IC50 (Huh-7; [6]) [µM] | IC50 (HCT-116; hct-116) | IC50 (Platelet [4]) [µM] | IC50 (MCF7; [7]) [µM]
1 | CS(=O)(=O)c1ccc(-n2cc(/C=C/C(=O)NCc3ccncc3)c(-c3cccnc3)n2)cc1 | 12.5 | 6.2 | 40.9 | Not Active | Not Active | 31.7 |  |  |  | 
2 | O=C(/C=C/c1cn(-c2ccccc2)nc1-c1cccnc1)NCc1ccncc1 | 11.6 | 4.54 | 36.6 |  | Not Active |  | 24.4 | Not Active |  | 
3 | Cc1nccn1CCCNC(=O)/C=C/c1cn(-c2ccccc2)nc1-c1ccncc1 | 5.41 | 7.91 | 41.3 |  | Not Active | 10.8 | 21.1 |  |  | 
4 | CS(=O)(=O)c1ccc(-n2cc(/C=C/C(=O)NCCc3cccnc3)c(-c3cccnc3)n2)cc1 | 1.31 | 14.6 | 70.3 | Not Active | Not Active |  |  | Not Active |  | 
5 | Cc1nccn1CCNC(=O)/C=C/c1cn(-c2ccc(S(C)(=O)=O)cc2)nc1-c1cccnc1 | 29.6 | 14.3 | 8.6 | Not Active | Not Active |  |  | Not Active |  | 
6 | O=C(/C=C/c1cn(-c2ccccc2)nc1-c1ccncc1)NCCc1ccccn1 | 13.1 | 100 | 41.9 |  |  |  | 27.3 | Not Active | 32.8 | 12.2
7 | O=C(/C=C/c1cn(-c2ccccc2)nc1-c1ccncc1)NCc1ccccn1 | 5.96 | 100 | 41.6 |  | Not Active | 20.4 | 14.7 |  | 78.3 | 
8 | O=C(/C=C/c1cn(-c2ccccc2)nc1-c1cccnc1)NCCc1ccccn1 | 3.21 | 3.68 | 21.9 |  |  | 14.2 | 18.9 |  |  | 24.9
9 | O=C(/C=C/c1cn(-c2ccccc2)nc1-c1ccncc1)NCc1cccnc1 | 13.7 | 43.3 | 63.4 | Not Active | Not Active | 14.6 |  |  |  | 
10 | CS(=O)(=O)c1ccc(-n2cc(/C=C/C(=O)NCc3cccnc3)c(-c3cccnc3)n2)cc1 | 13.1 | 90 | 64.1 | Not Active | Not Active |  |  | Not Active | 49.8 | 
11 | Cc1nccn1CCCNC(=O)/C=C/c1cn(-c2ccccc2)nc1-c1cccnc1 | 0.32 | 1.24 | 60.3 |  |  | 21.4 | 13.4 |  |  | 25.1
12 | CS(=O)(=O)c1ccc(-n2cc(/C=C/C(=O)NCCCn3ccnc3)c(-c3cccnc3)n2)cc1 | 40.5 | 82.4 | 52.6 | Not Active | Not Active |  |  | Not Active |  | 
13 | CC(=O)Oc1ccccc1C(=O)O [ASPIRIN] |  | 100 | 100 |  |  |  |  |  | 7.7 | 
14 | O=c1[nH]cc(F)c(=O)[nH]1 [FLUOROURACIL] |  |  |  |  |  |  |  |  |  | 1.4
15 | COc1ccc2c(c1)c(CC(=O)O)c(C)n2C(=O)c1ccc(Cl)cc1 [INDOMETHACIN] | 69.5 |  |  |  |  |  |  |  |  | 
